Assay results: ChEMBL document CHEMBL1122935, “3-(1-Indolinyl)benzylamines: a new class of analgesic agents” (J Med Chem, 1985)

How the values were obtained:
[1] = test system: Mus musculus; assay: Inhibition of PQW-writhing in mice on subcutaneous administration at dose 10 mg/kg; Moderate activity in the range of 35-69%.; type: functional; settings: sc
[2] = test system: Mus musculus; assay: inhibition of PQW-writhing in mice on subcutaneous administration at dose 10 mg/kg. compound showed moderate activity in the range of 35-69%.; type: functional; settings: sc
[3] = test system: Mus musculus; assay: inhibition of PQW-writhing in mice on subcutaneous administration at dose 10 mg/kg. compound showed slight activity in the range of 10-34%,; type: functional; settings: sc
[4] = test system: Mus musculus; assay: Inhibition of PQW-writhing in mice on subcutaneous administration at dose 10 mg/kg; type: functional; settings: sc
[5] = Compound was tested for the approximate analgesic lethal dose (ALD50) on rats; type: ADME, organism-based; settings: rat, in vivo; read-out: ALD50
[6] = organism: Rattus norvegicus; assay: The analgesic activity by D'Armour-Smith tail-flick assay in rats.; type: functional
Procedure, shortened: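 Rat tail-flick test. Compound was given sc in distilled water at 4, 8, 16 and 32 mg/kg, and percent analgesic activity was recorded at each dose. ED50 was calculated by Litchfield-Wilcoxon analysis with 95% confidence limits.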

[7] = test system: Mus musculus; assay: (§1) Oral anti-writhing activity at a dose of 25 mg/kg administered perorally in PQW assay; type: functional
Procedure, shortened: (§2)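 Mouse phenylquinone writhing assay with the compound given orally at 25 mg/kg. Writhing was induced with 0.125% phenyl-p-benzoquinone in 5% aqueous ethanol, 10 mL/kg ip. Writhes were counted over 10 min after a 5-min wait, and percent inhibition was calculated against vehicle-treated controls.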

[8] = test system: Rattus norvegicus; assay: as §1; type: functional; procedure, shortened: as §2
[9] = test system: Mus musculus; assay: Inhibition of PQW-writhing in mice on subcutaneous administration at dose 10 mg/kg; Slight activity in the range of 10-34%; type: functional; settings: sc
[10] = test system: Mus musculus; assay: Inhibition of PQW-writhing in mice on subcutaneous administration at dose 25 mg/kg; Range of inhibition 35-69% (moderate activity); type: functional; settings: sc
[11] = test system: Mus musculus; assay: Inhibition of PQW-writhing in mice on subcutaneous administration at dose 10 mg/kg. compound showed 10-34% inhibition (slight activity); type: functional; settings: sc
[12] = test system: Mus musculus; assay: inhibition of PQW-writhing in mice on subcutaneous administration at dose 10 mg/kg. compound showed slight activity in the range of 10-34%; type: functional; settings: sc

SMILES: NCc1cccc(CN2CCc3ccccc32)c1
- inhibition in vivo at 10 mg/kg [1]: 69%

SMILES: COc1ccc2c(ccn2-c2cccc(CN)c2)c1
- inhibition in vivo at 10 mg/kg [2]: 69%

SMILES: O=C(Cc1ccccc1)NCc1cccc(N2CCc3ccccc32)c1
- inhibition in vivo at 10 mg/kg [2]: 69%

SMILES: CCOC(=O)NCc1cccc(N2CCc3ccccc32)c1
- inhibition in vivo at 10 mg/kg [3]: 34%

SMILES: COc1ccc2c(c1)CCN2c1cccc(CN)c1
- inhibition in vivo at 10 mg/kg [2]: 69%

SMILES: NCc1cccc(N2CCc3ccccc32)c1
- ED50 [4]: 4.2 mg/kg
- LD50 [5]: > 100 mg/kg
- ED50 [6]: 27 mg/kg
- inhibition in vivo at 25 mg/kg [7]: 36%
- inhibition in vivo at 25 mg/kg [8]: 19%

SMILES: COc1ccc2c(c1)CCN2Cc1cccc(CN)c1
- inhibition in vivo at 10 mg/kg [9]: 34%

SMILES: NCc1cccc(CN2CCc3cc(Cl)ccc32)c1
- ED50 [4]: 20.2 mg/kg

SMILES: NCc1cccc(N2CCc3cc(Cl)ccc32)c1
- ED50 [4]: 4.2 mg/kg

SMILES: NCc1ccccc1N1CCc2ccccc21
- ED50 [4]: 14.1 mg/kg

SMILES: CN(C)Cc1cccc(N2CCc3ccccc32)c1
- inhibition in vivo at 10 mg/kg [3]: 34%

SMILES: Nc1ccccc1N1CCc2ccccc21
- inhibition in vivo at 25 mg/kg [10]: 43%

SMILES: c1cc(CNCC2CC2)cc(N2CCc3ccccc32)c1
- inhibition in vivo at 10 mg/kg [2]: 69%

SMILES: CC(N)c1cccc(N2CCc3ccccc32)c1 (centres undefined)
- inhibition in vivo at 10 mg/kg [2]: 69%

SMILES: NCCc1cccc(N2CCc3ccccc32)c1
- inhibition in vivo at 10 mg/kg [2]: 69%

SMILES: CNCc1cccc(N2CCc3ccccc32)c1
- inhibition in vivo at 10 mg/kg [3]: 34%

SMILES: NCc1ccc(N2CCc3ccccc32)cc1
- inhibition in vivo at 10 mg/kg [11]: 34%

SMILES: NCc1cccc(-n2ccc3ccccc32)c1
- ED50 [4]: 19.1 mg/kg

SMILES: O=C(NCc1cccc(N2CCc3ccccc32)c1)C1CC1
- inhibition in vivo at 10 mg/kg [2]: 69%

SMILES: c1ccc(CCNCc2cccc(N3CCc4ccccc43)c2)cc1
- inhibition in vivo at 10 mg/kg [3]: 34%

SMILES: NCc1cccc(-n2ccc3cc(Cl)ccc32)c1
- inhibition in vivo at 10 mg/kg [12]: 34%

SMILES: NC(c1ccccc1)c1cccc(N2CCc3ccccc32)c1 (centres undefined)
- inhibition in vivo at 10 mg/kg [2]: 69%

SMILES: CC(C)=CCN1CC[C@]2(C)c3cc(O)ccc3C[C@H]1[C@H]2C [(+)-PENTAZOCINE]
- ED50 [4]: 2.3 mg/kg
- ED50 [6]: 14.6 mg/kg

SMILES: CCC(=O)O[C@](Cc1ccccc1)(c1ccccc1)[C@H](C)CN(C)C [PROPOXYPHENE]
- ED50 [4]: 3.9 mg/kg
